Experimental data pooled from the literature.
Each line is one published result; the experiments were not run side by side.
Target: Procathepsin L (CTSL, Homo sapiens, UniProt P07711)
Observed: enzyme activity
Action: inhibitor

| SMILES | method | endpoint | result |
| --- | --- | --- | --- |
| O=C(Cn1nnc2ccccc21)Nc1ccccc1N1CCc2sccc2C1 | FRET | IC50 | 9960 nM |
| COc1cc(Nc2ncc(F)c(Nc3ccc4c(n3)NC(=O)C(C)(C)O4)n2)cc(OC)c1OC | – | IC50 | 6310 nM |
| CC[C@H]1NC(=O)[C@@H]2CSC(=N2)[C@@H](Cc2ccccc2)N(C)C(=O)[C@@H]2CCCN2C(=O)[C@H](C(C)C)N(C)C(=O)[C@H](Cc2ccccc2)OC(=O)[C@H](C)[C@@H](C)NC(=O)[C@@H]([C@@H](C)O)NC(=O)[C@@H](CC(C)C)N(C)C(=O)[C@@H]2CSC1=N2 | – | IC50 | 14000 nM |
| CC(C)C[C@H](NC(=O)[C@H]1O[C@@H]1C(=O)O)C(=O)NCCCCN=C(N)N | – | IC50 | 33 nM |
| COC(=O)c1c(C)[nH]c(C(=O)COn2nnc3ccc(S(=O)(=O)N(C)C)cc32)c1C | FRET | IC50 | > 100000 nM |
| COc1cccc2[nH]c(C(=O)N[C@@H](CC(C)C)C(=O)N[C@@H](C[C@@H]3CCNC3=O)C(=O)CO)cc12 | – | IC50 | 146 nM |
| CN(C(=O)[C@H](Cc1ccccc1)NC(=O)[C@@H](NC(=O)OCc1ccccc1)C(C)(C)C)N(C#N)CCC(N)=O | – | Ki | 52.9 nM |
| CC(C)(C)OC(=O)Nc1cccn([C@@H](CC2CC2)C(=O)N[C@@H](C[C@@H]2CCNC2=O)C(=O)C(=O)NCc2ccccc2)c1=O | – | IC50 | 291 nM |
| CC[C@H](NC(=O)OCc1ccccc1)C(=O)N[C@H](C(=O)N[C@@H](CC(C)C)C(=O)N(C)N(C#N)CCC(N)=O)C(C)(C)C | – | Ki | 22.2 nM |
